The list is not random: actives were taken first. Their share in the collection is about 5.7%.
CSC inhib: cancer stem cell inhibition; inhibition, % at 7.5 µM; cancer stem cell-like cells viability, luminescence; actives 1.1% (n = 300,000); in the data active = inhibition above about 75%; inconclusive = no clear call, values can overlap the other calls; tested in HMLE shEcad cells
SKKanGAS inh: inhibitors of SKKanGAS S. pyogenes growth in kanamycin (SK-promoter or general growth effect); BacTiter-Glo, 6 h; inhibition, % at 7.5 µM; actives 1.3% (n = 300,000); AID 1662;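 active = mean replicate score, as percent of positive control median, at least 50; inconclusive = mean below 50 but one replicate at or above 50; inactive = mean and every replicate below 50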;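 note: strain carries kanamycin resistance gene driven by streptokinase promoter and grows in 40 µg/ml kanamycin; loss of luminescence reflects streptokinase promoter inhibition or plain growth inhibition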
Mdm2 MdmX PPI: disrupts the human Mdm2-MdmX interaction; SaOS-2 split-luciferase Mdm2/MdmX complementation, luminescence; inhibition, % at 8 µM; actives 3% (n = 330,000);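 active = inhibition of at least 50% at 8 µM in the primary screen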
Target sequence (O15151 whole entry, looked up): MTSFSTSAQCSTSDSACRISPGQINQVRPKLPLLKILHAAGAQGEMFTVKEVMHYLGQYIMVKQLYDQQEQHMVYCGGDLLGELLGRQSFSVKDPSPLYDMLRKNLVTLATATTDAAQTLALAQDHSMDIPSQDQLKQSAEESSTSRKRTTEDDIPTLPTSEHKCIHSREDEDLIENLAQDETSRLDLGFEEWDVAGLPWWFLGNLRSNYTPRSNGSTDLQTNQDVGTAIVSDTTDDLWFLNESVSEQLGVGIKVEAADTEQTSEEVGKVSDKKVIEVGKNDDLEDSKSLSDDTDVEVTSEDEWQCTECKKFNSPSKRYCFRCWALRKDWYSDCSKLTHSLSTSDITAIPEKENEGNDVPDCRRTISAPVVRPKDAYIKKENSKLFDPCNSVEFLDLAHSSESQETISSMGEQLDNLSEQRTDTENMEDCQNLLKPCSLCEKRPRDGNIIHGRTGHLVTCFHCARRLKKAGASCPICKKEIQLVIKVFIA
Target sequence (Q00987 whole entry, looked up): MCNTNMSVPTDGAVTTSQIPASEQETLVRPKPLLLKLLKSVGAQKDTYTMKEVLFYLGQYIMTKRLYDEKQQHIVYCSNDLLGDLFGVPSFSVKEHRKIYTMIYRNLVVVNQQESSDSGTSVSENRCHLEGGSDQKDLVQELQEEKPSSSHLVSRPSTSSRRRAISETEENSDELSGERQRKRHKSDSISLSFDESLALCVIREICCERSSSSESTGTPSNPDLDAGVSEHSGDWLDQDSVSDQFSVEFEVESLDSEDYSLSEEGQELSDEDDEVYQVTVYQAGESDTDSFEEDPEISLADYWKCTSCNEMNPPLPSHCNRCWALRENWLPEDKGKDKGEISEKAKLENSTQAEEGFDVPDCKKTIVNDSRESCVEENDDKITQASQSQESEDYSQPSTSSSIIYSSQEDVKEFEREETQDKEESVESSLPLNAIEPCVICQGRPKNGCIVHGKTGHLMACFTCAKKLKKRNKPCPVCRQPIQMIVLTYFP
T cruzi inh: T. cruzi replication inhibition; actives 1.4% (n = 300,000); AID 1885; inhibition, % (test concentration not listed); T. cruzi beta-gal in NIH3T3, luminescence, 90 h;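 active = mean inhibition across valid replicates above about 55%, limit read from the data; inconclusive = mean below that limit but half or more replicates reach it; inactive = mean below it, under half of replicates reach it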;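 note: signal also drops with host cell toxicity which is not excluded here; higher percent means less beta-gal luminescence so fewer parasites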
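Read-out: Parasite load inhibition, % | Test system: Mouse NIH/3T3 fibroblasts infected with β-gal-expressing T. cruzi Tulahuen C4 | Amount: 5,000 cells/well | Medium: DMEM, 2% fetal bovine serum | Signal: GalScreen β-gal luminescence, detergent lysis, 60 min | Timing: 3 h attach, ≥90 h co-culture | Also added: Tulahuen C4 trypomastigotes, 5000/well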
Beta apoptosis: blocks beta cell apoptosis | INS-1E cytokine-induced death, ATP luminescence, 48 h; percent of positive-control rescue, neutral wells zero | protection from apoptosis, % (test concentration not listed) | actives 0.8% (n = 300,000) | AID 435005;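 active = Every replicate reaches about 75%, or at least half do and their mean reaches it too, limit read from the data; inconclusive = At least half of replicates reach the limit but their mean does not; inactive = Under half of replicates reach the limit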;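 note: higher means more ATP so stronger rescue from cytokine killing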
Calb FLC: affects C. albicans growth with fluconazole. C. albicans CaCi-2 (fluconazole-resistant clinical isolate) + fluconazole, Alamar Blue growth, 48 h. actives 0.57% (n = 300,000). growth inhibition, % (no concentration beside the values);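 active = growth inhibition above about 58% in most replicates, limit read from the data, passing the limit was not always enough; inconclusive = exactly half the replicates above a set limit; inactive = most replicates below a set limit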;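 note: all wells also contain fluconazole at 8 µg/ml as a sub-toxic cotreatment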
A number is an active result; 0 = inactive; ? = inconclusive; - = no result given.

SMILES	CSC inhib	SKKanGAS inh	Mdm2 MdmX PPI	T cruzi inh	Beta apoptosis	Calb FLC
Oc1cccc(/C=N/NC(=S)Nc2cccnc2)c1O	0	0	-	0	87.3	0
CCOC(=O)c1ccc(NC(=O)CC2S/C(=N/N=C/c3c[nH]c4ccccc34)NC2=O)cc1 (stereo unspecified)	88.4	65.1	0	0	0	0
Cc1ccccc1SCC(=O)OCC(=O)NCc1ccccc1	0	-	0	-	0	-
O=C(NNc1nc(-c2ccccc2)cs1)c1ccccc1	0	0	0	0	0	0
COc1ccc(NC(=O)CSc2nc(C)c3c(c2C#N)CCCC3)cc1	0	0	0	0	0	0
CCS(=O)(=O)N1CCC(NC(=O)C(Cc2cc(OC)ccc2OC)NC(C)=O)CC1 (stereo unspecified)	0	0	0	0	0	0
Cc1ccc(N/N=C(\C#N)C(N)=S)c(C)c1	0	59.9	-	0	0	0
COc1cc(OC)cc(-c2nnc(SCC(=O)N(Cc3ccccc3)C(C)(C)C)o2)c1	113.1	0	0	0	0	0
Cc1ccccc1Nc1c(-c2ccc(N3CCOCC3)cc2)nc2ncccn12	0	0	0	0	0	0
O=C(/C=C/NNC(=O)c1ccccc1)c1ccccc1	0	0	0	0	0	0
CSc1nc(SCC(=O)O)c2sc3nc(-c4ccccc4)c4c(c3c2n1)CCC4	-	68.4	-	0	-	0
Oc1cc(Nc2ccncc2)cc2cccnc12	-	-	0	-	0	-
CC(C)(C)OC(=O)NCC(=O)NNC(=O)C(C(=O)OCc1ccccc1)c1ccccc1 (stereo unspecified)	0	-	0	-	0	-
COc1ccc(NC(=O)c2ccccc2SC)cc1OC	0	0	0	0	0	0
N#Cc1cc(-c2ccc(Cl)cc2)cnc1Sc1ccccc1	0	0	0	56.4	0	0
O=C(N=Nc1c(O)[nH]c2ccc(Br)cc12)c1cc(-c2cccs2)nc2ccccc12	-	0	-	56.4	-	0
O=c1c2ccccc2c(-c2ccccc2)nn1Cc1c(Cl)cccc1Cl	0	74.6	0	0	0	0
O=C(COc1ncnc2cc([N+](=O)[O-])ccc12)NC(=O)NC1CCCCC1	0	0	0	67.0	0	0
O=C(CCCc1nc(-c2ccc(Cl)cc2)no1)NC1CCCC1	0	0	0	0	106.9	0
CCc1nnc(N/N=C/c2cc(Br)c(O)cc2O)n1N	0	0	0	0	0	0
O=C(NNC(=O)c1ccc2ccccc2c1O)c1ccccc1Cl	0	0	0	0	0	85.7
CCOC(=O)C1=CN(Cc2cccc(Br)c2)S(=O)(=O)N(CC)C1C (stereo unspecified)	-	-	0	-	-	-
O=[N+]([O-])c1nn(-c2ccc3c(c2)OCCO3)n(O)c1=NCc1ccc(F)cc1Cl	0	0	0	0	0	0
Cc1cc(SCC(=O)N/N=C/c2ccc(O)c(O)c2O)c(C)cc1Br	0	69.4	0	0	0	106.8
COc1ccc(NS(=O)(=O)c2ccc3c(c2)N(C(C)=O)CC(C)S3)c(OC)c1 (stereo unspecified)	0	0	0	0	0	0
SMILES	CSC inhib	SKKanGAS inh	Mdm2 MdmX PPI	T cruzi inh	Beta apoptosis	Calb FLC
COc1cc(OC)cc(-c2c(C#Cc3ccsc3)c3cc(-c4ccc(N(C)C)nc4)ccc3n2C)c1	0	-	0	-	0	-
O=C(O)/C=C/c1ccc(S(=O)(=O)Nc2ccc(OCc3ccccc3)cc2)cc1	0	0	0	0	0	0
N#CC1(NC(=O)COC(=O)c2cc([N+](=O)[O-])ccc2N2CCOCC2)CCCCC1	0	0	0	0	0	0
CC(=O)C[C@@H](O)CC(=O)[C@@H]1OC(=O)[C@@H](C)C/C=C\Cc2ccccc21	-	-	0	-	0	-
COc1ccc(C(=O)Nc2ccc(S(=O)(=O)Nc3nccc(C)n3)cc2)cc1[N+](=O)[O-]	0	0	0	?	0	0
COc1ccc(CCNCc2ccc(OCc3ccc(Cl)nc3)c(OC)c2)cc1OC	0	0	0	57	0	0
CCOc1ccc(CN2CCN(Cc3cnc(-c4ccccc4)s3)CC2CCO)cc1 (stereo unspecified)	0	0	0	56.1	0	0
O=C(CCn1ccnc1)Nc1ccc2ccccc2c1	0	0	0	75.1	0	0
Cc1ccc(OCC(=O)NNC(=O)C(C)Sc2ncnc3sc(C)c(C)c23)cc1 (stereo unspecified)	-	0	0	0	0	0
O=C(CN1C(=O)NC2(CCCC2)C1=O)Nc1cc(Cl)ccc1N1CCOCC1	0	0	0	0	0	0
Cc1nc2ccccn2c1-c1csc(Nc2cccc(C(=O)O)c2)n1	0	0	0	0	0	0
COc1ccc(/C=N\NC(=O)c2cc(O)c(O)c(O)c2)cc1COc1ccc(C(=O)OCC(C)C)cc1	0	90	0	0	0	0
Cc1cccc(C2(c3cccc(C)c3)OC(=O)c3ccccc32)c1	0	0	0	0	124	0
Cc1cccc(CC(=O)NCC(=O)NCc2cc(=O)n(C)c(=O)n2C)c1	0	0	0	0	0	0
CSc1ncccc1C(=O)Nc1cccc(S(=O)(=O)N2CCCCCC2)c1	0	-	0	-	0	-
Clc1cccc(Nc2nc(-c3ccncc3)cs2)c1	?	0	0	65.8	0	0
Cc1cc(C)cc(NC(=O)c2ccc([N+](=O)[O-])o2)c1	-	0	0	0	-	0
O=C(O)c1ccc(N2C(=O)CC(SC(=NCc3ccc4c(c3)OCO4)Nc3ccc(F)cc3)C2=O)cc1 (stereo unspecified)	0	59.5	0	0	0	0
Cc1[nH]c2ccccc2c1C(=O)CCl	-	0	-	0	-	96
CN(C)S(=O)(=O)N1CCN(C(=O)c2ccc3c(c2)OCO3)CC1	0	0	0	0	0	0
COc1ccc(CN2CCN(C(=O)C3CCC(CNS(=O)(=O)c4ccc(C)cc4)CC3)CC2)c(OC)c1OC (stereo unspecified)	-	0	0	57	0	0
O=C(NNC(=S)NC(=O)c1sc2ccccc2c1Cl)c1ccc(Cl)cc1	0	96	0	0	0	0
O=C(NCC(=O)N1CCN(S(=O)(=O)c2ccc3c(c2)OCCO3)CC1)c1ccccc1Cl	0	-	0	-	0	-
CCn1c(C)nc2cc(C(=O)OC(C(F)(F)C(F)F)C(F)(F)C(F)F)ccc21	0	0	0	0	104	0
COc1ccc(C(=O)NCC(=O)OCC(=O)N2CC(C)OC(C)C2)cc1OC (stereo unspecified)	0	-	0	-	0	-
CN(C)CCn1c(=O)n(-c2ccc(F)cc2)c(=O)c2c3c(sc21)CCCCC3	0	0	0	0	0	0
Cc1cccc(NC(=S)/N=C(\N)Nc2nc(C)c3cc(C)ccc3n2)c1	0	0	0	0	0	0
CCN(CC)S(=O)(=O)c1ccc2c(c1)c(=O)c(C(=O)N1CCN(c3ccccn3)CC1)cn2C	0	0	0	0	0	0
CC1CCc2c(C(=O)Nc3cccc(-c4nn[nH]n4)c3)csc2C1 (stereo unspecified)	0	55.5	0	0	-	0
